# According to ChEMBL document CHEMBL3751842, “Novel triazolothiadiazines act as potent anticancer agents in liver cancer cells through Akt and ASK-1 proteins” (Bioorg Med Chem, 2016):
# Calls of active or inactive are those of the source. The calls are words filed in the database; no cut-off is given here.
# Assays:
# [1] = target: T1, Mitogen-activated protein kinase kinase kinase 5 (Homo sapiens) (UniProt Q99683); test: Activation of ASK1 in human HuH7 cells assessed as SAPK/JNK phosphorylation after 24 to 48 hrs by Western blot analysis; type: cell-based; details: Huh-7
# T1 sequence (whole entry): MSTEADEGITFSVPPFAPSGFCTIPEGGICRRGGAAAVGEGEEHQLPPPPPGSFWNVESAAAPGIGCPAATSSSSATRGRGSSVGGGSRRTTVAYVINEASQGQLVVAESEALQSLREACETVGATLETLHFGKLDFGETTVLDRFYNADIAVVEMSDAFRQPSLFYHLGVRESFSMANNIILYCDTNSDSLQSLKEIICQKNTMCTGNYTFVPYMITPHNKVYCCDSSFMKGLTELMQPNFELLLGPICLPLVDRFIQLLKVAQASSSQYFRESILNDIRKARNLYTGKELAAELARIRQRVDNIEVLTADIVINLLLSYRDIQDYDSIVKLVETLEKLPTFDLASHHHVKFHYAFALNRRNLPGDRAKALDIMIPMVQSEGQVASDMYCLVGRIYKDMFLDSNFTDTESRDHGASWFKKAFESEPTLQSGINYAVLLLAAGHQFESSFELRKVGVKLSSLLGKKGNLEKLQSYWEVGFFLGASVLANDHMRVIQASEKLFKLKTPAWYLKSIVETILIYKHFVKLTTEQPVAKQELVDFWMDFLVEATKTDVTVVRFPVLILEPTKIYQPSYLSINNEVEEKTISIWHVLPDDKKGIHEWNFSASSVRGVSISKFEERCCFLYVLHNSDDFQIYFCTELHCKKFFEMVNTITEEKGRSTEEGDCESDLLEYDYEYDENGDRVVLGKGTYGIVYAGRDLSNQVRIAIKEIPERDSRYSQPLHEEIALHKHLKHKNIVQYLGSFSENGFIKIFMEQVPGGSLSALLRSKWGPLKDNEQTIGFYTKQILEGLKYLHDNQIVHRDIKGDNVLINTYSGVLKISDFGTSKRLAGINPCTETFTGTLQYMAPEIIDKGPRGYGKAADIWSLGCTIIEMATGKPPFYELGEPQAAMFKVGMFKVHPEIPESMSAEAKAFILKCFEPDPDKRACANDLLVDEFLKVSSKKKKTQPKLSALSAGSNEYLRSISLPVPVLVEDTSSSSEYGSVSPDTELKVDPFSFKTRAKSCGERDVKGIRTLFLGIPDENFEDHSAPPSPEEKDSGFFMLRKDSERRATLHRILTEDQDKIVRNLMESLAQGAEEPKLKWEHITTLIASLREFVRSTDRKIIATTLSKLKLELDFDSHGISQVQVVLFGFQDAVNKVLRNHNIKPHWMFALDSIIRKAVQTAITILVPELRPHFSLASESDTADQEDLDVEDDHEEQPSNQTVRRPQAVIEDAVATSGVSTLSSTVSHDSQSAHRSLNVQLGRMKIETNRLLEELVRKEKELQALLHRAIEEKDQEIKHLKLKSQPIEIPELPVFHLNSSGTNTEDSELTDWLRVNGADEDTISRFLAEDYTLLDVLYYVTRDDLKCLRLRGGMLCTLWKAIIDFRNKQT
# How it was run: (§1)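 Cells were exposed to compound or DMSO control for 24 or 48 h. Lysates were loaded at […] protein per lane and immunoblotted with antibodies diluted 1:100 to 1:500 in 5% BSA-TBS-T. Targets were p-Akt (Ser473), Akt, p-GSK3-α/β (Ser21/9), GSK3-α/β, SAPK/JNK, p-SAPK/JNK (Thr183/Tyr185), PARP, p-β-catenin, β-catenin, cyclin D1, p-ASK1 (S83) and p-ASK1 (S966). Actin served as the loading control.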
# Huh-7 [2] = test: Induction of apoptosis in human HuH7 cells assessed as nuclear condensation at 10 uM after 48 hrs by Hoechst 33258 staining-based immunofluorescence microscopy; type: functional, cell-based
# How it was run: (§2)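 Cells on coverslips were incubated overnight, then treated with 10 µM compound or DMSO for 48 h. They were washed in ice-cold PBS, fixed in cold methanol for 10 min, and stained with 1 µg/mL Hoechst 33258 for 5 min in the dark. Nuclei were examined by fluorescence microscopy with a 40x objective.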
# [3] = target: T1, Mitogen-activated protein kinase kinase kinase 5 (Homo sapiens); test: Activation of ASK1 in human Mahlavu cells assessed as Ser966 phosphorylation after 24 to 48 hrs by Western blot analysis; type: cell-based; how it was run: as §1
# [4] = target: T1, Mitogen-activated protein kinase kinase kinase 5 (Homo sapiens); test: Activation of ASK1 in human Mahlavu cells assessed as Ser83 phosphorylation after 24 to 48 hrs by Western blot analysis; type: cell-based; how it was run: as §1
# Mahlavu = test: Induction of apoptosis in human Mahlavu cells assessed as decrease in cyclin D1 level after 24 to 48 hrs by Western blot analysis; type: functional, cell-based; how it was run: as §1
# [5] = target: Glycogen synthase kinase-3 beta (Homo sapiens) (UniProt P49841); test: Inhibition of GSK3beta phosphorylation in human Mahlavu cells after 24 to 48 hrs by Western blot analysis; type: cell-based; how it was run: as §1
# [6] = target: Glycogen synthase kinase-3 beta (Homo sapiens) (UniProt P49841); test: Inhibition of GSK3beta phosphorylation in human HuH7 cells after 24 to 48 hrs by Western blot analysis; type: cell-based; details: Huh-7; how it was run: as §1
# [7] = target: RAC-alpha serine/threonine-protein kinase (Homo sapiens) (UniProt P31749); test: Inhibition of Akt phosphorylation in human Mahlavu cells after 24 to 48 hrs by Western blot analysis; type: cell-based; how it was run: as §1
# Huh-7 [8] = test: Induction of oxidative stress in human HuH7 cells assessed as ROS accumulation at 10 uM after 48 hrs by DCFH-DA staining based fluorescence microscopy; type: functional, cell-based
# How it was run: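 Cells in 6-well dishes were treated with 10 µM compound or DMSO for 48 h. They were washed in PBS and stained for 15 min at 37°C in the dark with DCFH-DA solution (1 mM DCFH-DA, 10 mM glucose, 10 mM HEPES in PBS). After three PBS washes, cells were viewed by fluorescence microscopy. Selenium-deficient serum-free medium culture served as the positive control.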
# Huh-7 [9] = test: Induction of cell cycle arrest in human HuH7 cells assessed as accumulation at subG1 phase at 10 uM after 24 to 48 hrs by propidium iodide staining based FACS analysis; type: functional
# How it was run: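 Huh7 cells were seeded at 300,000 per 100-mm dish. After 24 h they were treated with 10 µM compound or DMSO for 24 h and 48 h. Cells were trypsinized, fixed in ice-cold 70% ethanol and stored at −20 °C. They were then stained with propidium iodide and cell-cycle distribution, including SubG1, was read by flow cytometry.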
# Huh-7 [10] = test: Induction of apoptosis in human HuH7 cells assessed as horseshoe nuclear structure at 10 uM after 48 hrs by Hoechst 33258 staining-based immunofluorescence microscopy; type: functional, cell-based; how it was run: as §2
# HepG2 = test: Cytotoxicity against human HepG2 cells assessed as growth inhibition after 72 hrs by sulforhodamine B assay; type: functional, cell-based; details: Homo sapiens, HepG2, 72 h; read-out: IC50
# How it was run: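 Cells were grown at 37°C, 5% CO2 in DMEM with 10% FBS. They were seeded at 1000–3000 cells/well, grown 24 h, then exposed to compound at 2.5–40 µM for 72 h. Cells were fixed in 10% TCA for 1 h at 4°C, stained with 0.4% SRB in 1% acetic acid for 10 min, and the dye solubilized in 10 mM Tris. Absorbance was read at 515 nm; runs were in triplicate; IC50 was calculated, with fits of R2 0.8–1 accepted.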
# Chain of Glycogen synthase kinase-3 beta (Homo sapiens) (P49841 whole entry, looked up): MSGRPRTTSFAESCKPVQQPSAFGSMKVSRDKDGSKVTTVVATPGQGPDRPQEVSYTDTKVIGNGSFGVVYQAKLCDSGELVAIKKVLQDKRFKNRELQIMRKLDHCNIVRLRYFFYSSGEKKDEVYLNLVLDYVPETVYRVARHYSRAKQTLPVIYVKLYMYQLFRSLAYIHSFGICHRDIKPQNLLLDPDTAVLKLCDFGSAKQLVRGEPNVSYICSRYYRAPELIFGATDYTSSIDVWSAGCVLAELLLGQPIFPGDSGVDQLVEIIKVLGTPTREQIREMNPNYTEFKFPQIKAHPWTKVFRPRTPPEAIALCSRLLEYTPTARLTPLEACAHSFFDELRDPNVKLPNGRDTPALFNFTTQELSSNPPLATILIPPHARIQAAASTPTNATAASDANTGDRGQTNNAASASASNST
# Chain of RAC-alpha serine/threonine-protein kinase (Homo sapiens) (P31749 whole entry): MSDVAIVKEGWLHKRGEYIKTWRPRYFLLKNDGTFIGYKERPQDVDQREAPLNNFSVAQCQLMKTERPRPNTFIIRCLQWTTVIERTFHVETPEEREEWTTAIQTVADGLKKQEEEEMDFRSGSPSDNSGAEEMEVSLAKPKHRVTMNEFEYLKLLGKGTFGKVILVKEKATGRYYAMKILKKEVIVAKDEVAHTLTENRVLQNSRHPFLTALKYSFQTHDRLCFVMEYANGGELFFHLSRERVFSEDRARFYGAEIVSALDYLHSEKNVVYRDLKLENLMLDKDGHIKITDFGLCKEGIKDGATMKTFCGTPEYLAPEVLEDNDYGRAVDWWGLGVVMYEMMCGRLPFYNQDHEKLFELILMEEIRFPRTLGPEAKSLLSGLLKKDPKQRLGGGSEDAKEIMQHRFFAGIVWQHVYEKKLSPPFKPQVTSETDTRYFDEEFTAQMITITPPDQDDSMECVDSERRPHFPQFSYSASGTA
Activity [1],Activity [3],Activity [4],inhibition [5],inhibition [6],inhibition [7],Compound,Activity (Huh-7 [2]),Activity (Mahlavu),Activity (Huh-7 [8]),Activity (Huh-7 [9]),Activity (Huh-7 [10]),IC50 (HepG2) [µM]
Active,Active,Active,Active,Active,Active,Cc1ccc(C2=Nn3c(nnc3C(C)c3ccc(CC(C)C)cc3)SC2)cc1 (centres undefined),Active,Active,Active,Active,Active,7.3
Active,Active,Active,Active,Active,Active,COc1ccc(C2=Nn3c(nnc3C(C)c3ccc(CC(C)C)cc3)SC2)cc1 (centres undefined),Active,Active,Active,Active,Active,3.8
